According to ChEMBL document CHEMBL2434944, “Novel acetamidothiazole derivatives: synthesis and in vitro anticancer evaluation” (Eur J Med Chem, 2013):

Columns and labels:
[1] = tested on: CAKI-1; experiment: Growth inhibition of human CAKI-1 cells assessed as cell growth at 10^-5 M after 48 hrs by sulforhodamine B assay relative to control; assay type: functional; conditions: CAKI-1, 48 h, read-out: Activity
Procedure, shortened: (§1)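 NCI-60 single-dose screen at 10^-5 M. Cells grown in RPMI 1640 with 5% FBS and 2 mM L-glutamine, plated at 5,000–40,000 cells/well according to doubling time, and preincubated 24 h at 37°C, 5% CO2. Compound dissolved in DMSO and added. Exposure 48 h. Adherent cells fixed with cold TCA (10% final), suspension cells with 16% final TCA. Read-out is 0.4% SRB staining, dye solubilised in 10 mM Tris, absorbance at 515 nm. Percent growth is calculated against the time-zero plate and untreated control.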

[2] = tested on: ACHN; experiment: Growth inhibition of human ACHN cells assessed as cell growth at 10^-5 M after 48 hrs by sulforhodamine B assay relative to control; assay type: functional; conditions: read-out: Activity; procedure, shortened: as §1
[3] = tested on: A498; experiment: Growth inhibition of human A498 cells assessed as cell growth at 10^-5 M after 48 hrs by sulforhodamine B assay relative to control; assay type: functional; conditions: A498, 48 h, read-out: Activity; procedure, shortened: as §1
[4] = tested on: OVCAR-4; experiment: Growth inhibition of human OVCAR4 cells assessed as cell growth at 10^-5 M after 48 hrs by sulforhodamine B assay relative to control; assay type: functional; conditions: OVCAR-4, 48 h, read-out: Activity; procedure, shortened: as §1
[5] = tested on: SK-MEL-5; experiment: Growth inhibition of human SK-MEL-5 cells assessed as cell growth at 10^-5 M after 48 hrs by sulforhodamine B assay relative to control; assay type: functional; conditions: SK-MEL-5, 48 h, read-out: Activity; procedure, shortened: as §1
[6] = tested on: M14; experiment: Growth inhibition of human M14 cells assessed as cell growth at 10^-5 M after 48 hrs by sulforhodamine B assay relative to control; assay type: functional; conditions: M14, 48 h, read-out: Activity; procedure, shortened: as §1
[7] = tested on: SNB-75; experiment: Growth inhibition of human SNB75 cells assessed as cell growth at 10^-5 M after 48 hrs by sulforhodamine B assay relative to control; assay type: functional; conditions: SNB-75, 48 h, read-out: Activity; procedure, shortened: as §1
[8] = tested on: SNB-19; experiment: Growth inhibition of human SNB19 cells assessed as cell growth at 10^-5 M after 48 hrs by sulforhodamine B assay relative to control; assay type: functional; conditions: SNB-19, 48 h, read-out: Activity; procedure, shortened: as §1
[9] = tested on: SF-539; experiment: Growth inhibition of human SF539 cells assessed as cell growth at 10^-5 M after 48 hrs by sulforhodamine B assay relative to control; assay type: functional; conditions: SF-539, 48 h, read-out: Activity; procedure, shortened: as §1
[10] = tested on: SW-620; experiment: Growth inhibition of human SW620 cells assessed as cell growth at 10^-5 M after 48 hrs by sulforhodamine B assay relative to control; assay type: functional; conditions: SW-620, 48 h, read-out: Activity
Procedure, shortened: (§2)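 NCI-60 single-dose screen, 10^-5 M final. Cells grown in RPMI 1640 with 5% FBS and 2 mM L-glutamine, seeded at 5,000–40,000 cells/well by doubling time. Preincubated 24 h at 37°C, 5% CO2. Compound in DMSO, diluted in medium with gentamicin, then 48 h exposure. Fixed with cold TCA, SRB stained, A515 read. Percent growth vs untreated control, time-zero plate corrected.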

[11] = tested on: HCT-116; experiment: Growth inhibition of human HCT116 cells assessed as cell growth at 10^-5 M after 48 hrs by sulforhodamine B assay relative to control; assay type: functional; conditions: HCT-116, 48 h, read-out: Activity; procedure, shortened: as §1
[12] = tested on: NCI-H522; experiment: Growth inhibition of human NCI-H522 cells assessed as cell growth at 10^-5 M after 48 hrs by sulforhodamine B assay relative to control; assay type: functional; conditions: NCI-H522, 48 h, read-out: Activity; procedure, shortened: as §1
[13] = tested on: NCI-H226; experiment: Growth inhibition of human NCI-H226 cells assessed as cell growth at 10^-5 M after 48 hrs by sulforhodamine B assay relative to control; assay type: functional; conditions: NCI-H226, 48 h, read-out: Activity; procedure, shortened: as §1
[14] = tested on: HOP-92; experiment: Growth inhibition of human HOP92 cells assessed as cell growth at 10^-5 M after 48 hrs by sulforhodamine B assay relative to control; assay type: functional; conditions: HOP-92, 48 h, read-out: Activity; procedure, shortened: as §1
[15] = tested on: HOP-62; experiment: Growth inhibition of human HOP62 cells assessed as cell growth at 10^-5 M after 48 hrs by sulforhodamine B assay relative to control; assay type: functional; conditions: HOP-62, 48 h, read-out: Activity; procedure, shortened: as §1
[16] = tested on: SR; experiment: Growth inhibition of human SR cells assessed as cell growth at 10^-5 M after 48 hrs by sulforhodamine B assay relative to control; assay type: functional; conditions: read-out: Activity; procedure, shortened: as §2
[17] = tested on: RPMI-8226; experiment: Growth inhibition of human RPMI8226 cells assessed as cell growth at 10^-5 M after 48 hrs by sulforhodamine B assay relative to control; assay type: functional; conditions: RPMI-8226, 48 h, read-out: Activity; procedure, shortened: as §1
[18] = tested on: CCRF-CEM; experiment: Growth inhibition of human CCRF-CEM cells assessed as cell growth at 10^-5 M after 48 hrs by sulforhodamine B assay relative to control; assay type: functional; conditions: read-out: Activity; procedure, shortened: as §1
[19] = target: Epidermal growth factor receptor (Homo sapiens, UniProt P00533); experiment: Inhibition of human EGFR
Chain of Epidermal growth factor receptor (P00533 whole entry): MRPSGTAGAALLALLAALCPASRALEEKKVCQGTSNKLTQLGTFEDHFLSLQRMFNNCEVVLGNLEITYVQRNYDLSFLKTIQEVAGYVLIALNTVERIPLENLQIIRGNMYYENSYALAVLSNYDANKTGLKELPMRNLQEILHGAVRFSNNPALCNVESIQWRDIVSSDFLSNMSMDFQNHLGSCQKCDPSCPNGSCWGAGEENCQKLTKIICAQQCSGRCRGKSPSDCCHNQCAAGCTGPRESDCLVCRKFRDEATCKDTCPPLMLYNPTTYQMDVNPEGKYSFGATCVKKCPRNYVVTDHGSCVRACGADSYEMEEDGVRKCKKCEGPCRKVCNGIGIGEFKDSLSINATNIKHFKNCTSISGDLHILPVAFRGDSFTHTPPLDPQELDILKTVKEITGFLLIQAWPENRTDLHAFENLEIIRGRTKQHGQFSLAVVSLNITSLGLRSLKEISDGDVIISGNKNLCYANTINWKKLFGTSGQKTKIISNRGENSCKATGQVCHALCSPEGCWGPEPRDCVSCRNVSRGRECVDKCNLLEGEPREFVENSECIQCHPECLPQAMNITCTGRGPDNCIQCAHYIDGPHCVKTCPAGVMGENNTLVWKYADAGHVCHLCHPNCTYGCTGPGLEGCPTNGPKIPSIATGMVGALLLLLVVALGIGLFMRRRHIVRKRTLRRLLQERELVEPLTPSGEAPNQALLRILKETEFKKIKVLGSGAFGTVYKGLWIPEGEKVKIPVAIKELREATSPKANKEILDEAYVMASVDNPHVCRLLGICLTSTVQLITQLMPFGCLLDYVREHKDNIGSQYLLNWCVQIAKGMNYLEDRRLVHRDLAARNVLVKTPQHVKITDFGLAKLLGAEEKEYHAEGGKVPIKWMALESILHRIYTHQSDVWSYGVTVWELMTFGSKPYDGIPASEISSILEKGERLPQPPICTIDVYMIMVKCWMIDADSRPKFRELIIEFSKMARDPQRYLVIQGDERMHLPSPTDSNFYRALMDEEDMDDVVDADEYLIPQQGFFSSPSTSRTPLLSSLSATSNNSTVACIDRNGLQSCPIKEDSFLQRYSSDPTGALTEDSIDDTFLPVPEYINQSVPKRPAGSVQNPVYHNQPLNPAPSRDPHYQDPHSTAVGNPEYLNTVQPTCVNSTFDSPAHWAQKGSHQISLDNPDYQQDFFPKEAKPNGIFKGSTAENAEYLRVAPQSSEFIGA

[20] = target: Mitogen-activated protein kinase 1 (Homo sapiens, UniProt P28482); experiment: Inhibition of human MAPK1
Chain of Mitogen-activated protein kinase 1 (P28482 whole entry): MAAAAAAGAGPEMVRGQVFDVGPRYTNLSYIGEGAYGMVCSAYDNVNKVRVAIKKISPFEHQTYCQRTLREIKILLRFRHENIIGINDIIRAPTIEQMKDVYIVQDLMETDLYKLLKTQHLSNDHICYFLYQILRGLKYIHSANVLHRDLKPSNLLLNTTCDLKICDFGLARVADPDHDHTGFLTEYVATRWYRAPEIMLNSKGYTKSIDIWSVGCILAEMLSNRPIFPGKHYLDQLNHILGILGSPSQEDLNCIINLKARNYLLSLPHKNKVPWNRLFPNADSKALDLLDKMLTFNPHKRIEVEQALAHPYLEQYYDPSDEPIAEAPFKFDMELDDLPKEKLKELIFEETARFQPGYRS

[21] = tested on: BT-549; experiment: Growth inhibition of human BT549 cells assessed as cell growth at 10^-5 M after 48 hrs by sulforhodamine B assay relative to control; assay type: functional; conditions: BT-549, 48 h, read-out: Activity; procedure, shortened: as §1
[22] = tested on: MDA-MB-231; experiment: Growth inhibition of human MDA-MB-231 cells assessed as cell growth at 10^-5 M after 48 hrs by sulforhodamine B assay relative to control; assay type: functional; conditions: MDA-MB-231, 48 h, read-out: Activity; procedure, shortened: as §1
[23] = tested on: MCF7; experiment: Growth inhibition of human MCF7 cells assessed as cell growth at 10^-5 M after 48 hrs by sulforhodamine B assay relative to control; assay type: functional; conditions: MCF7, 48 h, read-out: Activity; procedure, shortened: as §1
[24] = tested on: DU-145; experiment: Growth inhibition of human DU145 cells assessed as cell growth at 10^-5 M after 48 hrs by sulforhodamine B assay relative to control; assay type: functional; conditions: DU-145, 48 h, read-out: Activity; procedure, shortened: as §1
[25] = tested on: RXF 393; experiment: Growth inhibition of human RXF393 cells assessed as cell growth at 10^-5 M after 48 hrs by sulforhodamine B assay relative to control; assay type: functional; conditions: RXF 393, 48 h, read-out: Activity; procedure, shortened: as §1

SMILES | growth at 10 µM [1] | growth at 10 µM [2] | growth at 10 µM [3] | growth at 10 µM [4] | growth at 10 µM [5] | growth at 10 µM [6] | growth at 10 µM [7] | growth at 10 µM [8] | growth at 10 µM [9] | growth at 10 µM [10] | growth at 10 µM [11] | growth at 10 µM [12] | growth at 10 µM [13] | growth at 10 µM [14] | growth at 10 µM [15] | growth at 10 µM [16] | growth at 10 µM [17] | growth at 10 µM [18] | Ki [19] | Ki [20] | further results
CC(=O)N1CCN(C(=O)Cn2c(-c3ccc(Cl)cc3)csc2=N)CC1 | 82.8% | 90.7% | 67.7% | 77.2% | 86.4% | 95.1% | 74.4% | 84.2% | 90.2% | 106% | 93% | 62.1% | 96.3% | 82% | 93.4% | 74.7% | 73.3% | 92.3% | 8.58 µM | 0.778 µM | growth at 10 µM [21]: 89.9%; growth at 10 µM [22]: 111%; growth at 10 µM [23]: 84.5%; growth at 10 µM [24]: 99%; growth at 10 µM [25]: 100%
Cc1ccc(-c2csc(=N)n2CC(=O)N2CCN(C)CC2)cc1 | 78% | 81.2% | 80.2% | 87.4% | 87.2% | 105% | 73.5% | 99.8% | 101% | 98.4% | 104% | 80.6% | 93.1% | 62.8% | 99.5% | 86.5% | 83.5% | 87.1% | 27.4 µM | 1.89 µM | growth at 10 µM [21]: 115%; growth at 10 µM [22]: 83.4%; growth at 10 µM [23]: 93.2%; growth at 10 µM [24]: 109%; growth at 10 µM [25]: 93.1%
CC(=O)N1CCN(C(=O)Cn2c(-c3ccccc3)csc2=N)CC1 | 76.8% | 89.5% | 100% | 96.9% | 90.2% | 97% | 67.7% | 103% | 91.6% | 109% | 96.1% | 81.3% | 88.8% | 75% | 85.3% | 88.7% | 97.3% | 103% | 16.8 µM | 3.67 µM | growth at 10 µM [21]: 98%; growth at 10 µM [22]: 95.4%; growth at 10 µM [23]: 94.8%; growth at 10 µM [24]: 112%; growth at 10 µM [25]: 86.3%
CN1CCN(C(=O)Cn2c(-c3ccc(Cl)cc3)csc2=N)CC1 | 85.9% | 98.6% | 80% | 90.5% | 100% | 98.9% | 79.5% | 92.7% | 100% | 102% | 94.4% | 86.7% | 95.9% | 77.6% | 101% | 78.5% | 79.1% | 89.1% | 15.6 µM | 8.84 µM | growth at 10 µM [21]: 104%; growth at 10 µM [22]: 103%; growth at 10 µM [23]: 92.2%; growth at 10 µM [24]: 99%; growth at 10 µM [25]: 108%
